In ChEMBL document CHEMBL1142195, “A novel nonnucleoside analogue that inhibits human immunodeficiency virus type 1 isolates resistant to current nonnucleoside reverse transcriptase inhibitors” (Antimicrob Agents Chemother, 2007):

Assays:
[1] = tested on: Human immunodeficiency virus 1; test: Antiviral activity against HIV1 isolate with RT 103N mutation relative to wild type; assay type: functional
[2] = tested on: Human immunodeficiency virus 1; test: Antiviral activity against HIV1 isolate with RT 101Q, 103R mutation relative to wild type; assay type: functional
[3] = tested on: Human immunodeficiency virus 1; test: Antiviral activity against HIV1 isolate with RT 190S mutation relative to wild type; assay type: functional
Summary of the method: (§1)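 Mutant RT clones built in pNL4-3.Luc.R−E− reporter, VSV-G-pseudotyped, single-round infection of HeLa-JC53 cells (15,000/well, MOI 0.03) with 1:4 serial compound dilutions in DMEM (phenol red-free), 2% FBS, 0.2% final DMSO; 48 h at 37°C, 5% CO2; luciferase chemiluminescence read-out. Fold change in EC50 relative to wild-type virus; mean of two tests.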

[4] = tested on: Human immunodeficiency virus 1; test: Antiviral activity against HIV1 isolate with RT 103S mutation relative to wild type; assay type: functional; summary of the method: as §1
[5] = tested on: Human immunodeficiency virus 1; test: Antiviral activity against HIV1 isolate with RT 103N, 188H mutation relative to wild type; assay type: functional
[6] = tested on: Human immunodeficiency virus 1; test: Antiviral activity against HIV1 isolate with RT 101E, 103N, 190A mutation relative to wild type; assay type: functional
[7] = tested on: Human immunodeficiency virus 1; test: Antiviral activity against HIV1 isolate with RT 101H mutation relative to wild type; assay type: functional
[8] = tested on: Human immunodeficiency virus 1; test: Antiviral activity against HIV1 isolate with RT 106I mutation relative to wild type; assay type: functional; summary of the method: as §1
[9] = tested on: Human immunodeficiency virus 1; test: Antiviral activity against HIV1 isolate with RT 179E mutation relative to wild type; assay type: functional; summary of the method: as §1
[10] = tested on: Human immunodeficiency virus 1; test: Antiviral activity against HIV1 isolate with RT 181C mutation relative to wild type; assay type: functional; summary of the method: as §1
[11] = tested on: Human immunodeficiency virus 1; test: Antiviral activity against HIV1 isolate with RT 100I, 103N, 108I mutation relative to wild type; assay type: functional
[12] = tested on: Human immunodeficiency virus 1; test: Antiviral activity against HIV1 isolate with RT 103N, 108I, 181C mutation relative to wild type; assay type: functional
[13] = Tmax in dog at 20 mg/kg, po; assay type: ADME, organism-based, Canis lupus familiaris; parameters: dose 20 mg/kg, route oral; conditions: in vivo
[14] = tested on: Human immunodeficiency virus 1; test: Antiviral activity against HIV1 isolate with RT Y188L mutation; assay type: functional, organism-based
Summary of the method: (§2)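 VSV-G-pseudotyped pNL4-3.Luc.R−E− molecular clones carrying the RT mutations, single-round infection of HeLa-JC53 cells (15,000/well) at MOI 0.03. Compounds serially diluted 1:4 in DMSO then in phenol red-free DMEM with 2% FBS, final DMSO 0.2%. Incubated 48 h at 37°C, 5% CO2. Luciferase read-out by chemiluminescence gives the EC50. Fold change is relative to wt virus, mean of two tests.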

[15] = tested on: Human immunodeficiency virus 1; test: Antiviral activity against HIV1 isolate with RT 181I mutation relative to wild type; assay type: functional; summary of the method: as §1
[16] = tested on: Human immunodeficiency virus 1; test: Antiviral activity against HIV1 isolate with RT 227L mutation relative to wild type; assay type: functional; summary of the method: as §1
[17] = tested on: Human immunodeficiency virus 1; test: Antiviral activity against HIV1 isolate with RT 101Q, 181C, 190A mutation relative to wild type; assay type: functional
[18] = tested on: Human immunodeficiency virus 1; test: Antiviral activity against HIV1 isolate with RT 179D mutation relative to wild type; assay type: functional; summary of the method: as §1
[19] = tested on: Human immunodeficiency virus 1; test: Antiviral activity against HIV1 isolate with RT 98G, 100I, 103N mutation relative to wild type; assay type: functional; summary of the method: as §1
[20] = tested on: Human immunodeficiency virus 1; test: Antiviral activity against HIV1 isolate with RT K103N-Y188L mutation; assay type: functional, organism-based; summary of the method: as §2
[21] = tested on: Human immunodeficiency virus 1; test: Antiviral activity against HIV1 isolate with RT 100F mutation relative to wild type; assay type: functional
[22] = tested on: Human immunodeficiency virus 1; test: Antiviral activity against HIV1 isolate with RT 103N, 238T mutation relative to wild type; assay type: functional; summary of the method: as §1
[23] = tested on: Human immunodeficiency virus 1; test: Antiviral activity against HIV1 isolate with RT 101E, 190S mutation relative to wild type; assay type: functional
[24] = tested on: Human immunodeficiency virus 1; test: Antiviral activity against HIV1 isolate with RT 98G, 101E, 181C, 190A mutation relative to wild type; assay type: functional; summary of the method: as §1
[25] = tested on: Human immunodeficiency virus 1; test: Antiviral activity against wild type HIV1 NL4-3 in Hela-JC53 cells in the presence of 50% human serum after 48 hrs; assay type: functional, organism-based; conditions: Human immunodeficiency virus 1, NL4-3, Hela-JC53, 48 h
Summary of the method: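 HeLa-JC53 cells (1.5 × 10^4) infected with VSV-G-pseudotyped NL4-3.Luci.R−E− reporter virus at MOI 0.03, with 1:4 serial compound dilutions. Heat-inactivated human serum added to final 0–50% on a basal 2% FBS medium. Incubated 48 h at 37°C in 5% CO2. Luciferase read-out; EC50 by nonlinear regression.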

[26] = tested on: Human immunodeficiency virus 1; test: Antiviral activity against HIV1 isolate with RT 103Q mutation relative to wild type; assay type: functional; summary of the method: as §1
[27] = tested on: Human immunodeficiency virus 1; test: Antiviral activity against HIV1 isolate with RT 230L mutation relative to wild type; assay type: functional; summary of the method: as §1
[28] = tested on: Human immunodeficiency virus 1; test: Antiviral activity against HIV1 isolate with RT 238N mutation relative to wild type; assay type: functional; summary of the method: as §1
[29] = tested on: Human immunodeficiency virus 1; test: Antiviral activity against HIV1 isolate with RT 101Q, 190S mutation relative to wild type; assay type: functional
[30] = tested on: Human immunodeficiency virus 1; test: Antiviral activity against HIV1 isolate with RT 103N, 181C mutation relative to wild type; assay type: functional
[31] = tested on: Human immunodeficiency virus 1; test: Antiviral activity against HIV1 isolate with RT 101R, 103N mutation relative to wild type; assay type: functional
[32] = Bioavailability in dog at 20 mg/kg, po; assay type: ADME, organism-based, Canis lupus familiaris; conditions: in vivo
Summary of the method: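 Dogs given 10 mg/kg i.v. or 20 mg/kg p.o., n = 3 per time point. Plasma sampled predose through 24 h. Bioavailability = (oral AUC0-∞/intravenous AUC0-∞) × 100.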

[33] = tested on: Human immunodeficiency virus 1; test: Antiviral activity against HIV1 isolate with RT 103R, 179D, 188L mutation relative to wild type; assay type: functional; summary of the method: as §1
[34] = AUC in dog at 20 mg/kg, po; assay type: ADME, organism-based, Canis lupus familiaris; parameters: dose 20 mg/kg, route oral; conditions: plasma
[35] = tested on: Human immunodeficiency virus 1; test: Antiviral activity against HIV1 isolate with RT 236L mutation relative to wild type; assay type: functional; summary of the method: as §1
[36] = Plasma concentration in dog at 10 mg/kg, iv after 12 hrs; assay type: ADME, organism-based, Canis lupus familiaris; parameters: dose 10 mg/kg, route intravenous
[37] = tested on: Human immunodeficiency virus 1; test: Antiviral activity against HIV1 isolate with RT 103N, 190S mutation relative to wild type; assay type: functional; summary of the method: as §1
[38] = tested on: Human immunodeficiency virus 1; test: Antiviral activity against HIV1 isolate with RT 98G mutation relative to wild type; assay type: functional; summary of the method: as §1
[39] = tested on: Human immunodeficiency virus 1; test: Antiviral activity against HIV1 isolate with RT 103N, 188L mutation relative to wild type; assay type: functional
[40] = tested on: Human immunodeficiency virus 1; test: Antiviral activity against HIV1 isolate with RT 103N, 108I, 181C, 190A mutation relative to wild type; assay type: functional
[41] = tested on: Human immunodeficiency virus 1; test: Antiviral activity against HIV1 isolate with RT 179D, 188L mutation relative to wild type; assay type: functional; summary of the method: as §1
[42] = tested on: Human immunodeficiency virus 1; test: Antiviral activity against HIV1 isolate with RT 101E, 103N mutation relative to wild type; assay type: functional
[43] = tested on: Human immunodeficiency virus 1; test: Antiviral activity against HIV1 isolate with RT 101P, 103N mutation relative to wild type; assay type: functional
[44] = tested on: Human immunodeficiency virus 1; test: Antiviral activity against HIV1 isolate with RT 98G, 103N mutation relative to wild type; assay type: functional; summary of the method: as §1
[45] = tested on: Human immunodeficiency virus 1; test: Antiviral activity against HIV1 isolate with RT 179D, 181C mutation relative to wild type; assay type: functional; summary of the method: as §1
[46] = tested on: Human immunodeficiency virus 1; test: Antiviral activity against HIV1 isolate with RT K103N-F227L mutation; assay type: functional, organism-based; summary of the method: as §2

`NS(=O)(=O)c1ccc(NC(=O)CSc2nnc(Br)n2-c2ccc(C3CC3)c3ccccc23)c(Cl)c1` showed a Fold change [1] of 0.7, a Fold change [2] of 0.6 and a Fold change [3] of 3.9. It also gave a Fold change [4] of 2.7, a Fold change [5] of 3.5 and a Fold change [6] of 50. For the same compound, the Fold change [7] was 2.5, the Fold change [8] was 0.9 and the Fold change [9] was 2.4. It also gave a Fold change [10] of 10, a Fold change [11] of 1.9 and a Fold change [12] of 6.2. It also gave a Tmax [13] of 5.3 h, an EC50 [14] of 0.81 nM and a Fold change [15] of 5.4. It also gave a Fold change [16] of 0.47, a Fold change [17] greater than 100 and a Fold change [18] of 3.3. It also gave a Fold change [19] of 1.4, an EC50 [20] of 1.07 nM and a Fold change [21] of 1.8. The Fold change [22] was 0.6, the Fold change [23] was 16 and the Fold change [24] was 65. The EC50 [25] was 13 nM, the Fold change [26] was 1.4 and the Fold change [27] was 11. The Fold change [28] was 0.7, the Fold change [29] was 2.4 and the Fold change [30] was 10. It also gave a Fold change [31] of 1.2, a bioavailability [32] of 47.1% and a Fold change [33] greater than 100. The AUC [34] was 19600 ng·h/mL, the Fold change [35] was 0.9 and the concentration at 12 h [36] was 283 ng/mL. For the same compound, the Fold change [37] was 18, the Fold change [38] was 2.4 and the Fold change [39] was 3.9. It also gave a Fold change [40] greater than 100, a Fold change [41] greater than 100 and a Fold change [42] of 0.9. The Fold change [43] was 2.2, the Fold change [44] was 4.4 and the Fold change [45] was greater than 100. For the same compound, the EC50 [46] was 0.08 nM.

For `Cc1ccnc2c1NC(=O)c1cccnc1N2C1CC1` [NEVIRAPINE], the Fold change [1] was 51, the Fold change [2] was 1.3 and the Fold change [3] was greater than 100. It also gave a Fold change [4] of 39, a Fold change [5] greater than 100 and a Fold change [6] greater than 100. The Fold change [7] was 12, the Fold change [8] was 1.1 and the Fold change [9] was 1.9. For the same compound, the Fold change [10] was greater than 100, the Fold change [11] was greater than 100 and the Fold change [12] was greater than 100. It also gave a Fold change [15] greater than 100, a Fold change [16] of 2.1 and a Fold change [17] greater than 100. It also gave a Fold change [18] of 4.2, a Fold change [19] greater than 100 and a Fold change [21] of 2.4. For the same compound, the Fold change [22] was greater than 100, the Fold change [23] was greater than 100 and the Fold change [24] was greater than 100. The Fold change [26] was 1, the Fold change [27] was 46 and the Fold change [28] was 1.9. It also gave a Fold change [29] greater than 100, a Fold change [30] greater than 100 and a Fold change [31] greater than 100. For the same compound, the Fold change [33] was greater than 100, the Fold change [35] was 0.5 and the Fold change [37] was greater than 100. The Fold change [38] was 5.9, the Fold change [39] was greater than 100 and the Fold change [40] was greater than 100. For the same compound, the Fold change [41] was greater than 100, the Fold change [42] was greater than 100 and the Fold change [43] was greater than 100. For the same compound, the Fold change [44] was greater than 100 and the Fold change [45] was greater than 100.
